Assay outcomes from PubChem.
Most compounds without a hit are left out; they make up all but 2.6% or so of the library.
SENP6 block – SENP6 protease inhibitors, primary screen, biochemical, luminescence, uHTS; Recombinant SENP6 catalytic domain, aminoluciferin luminescence; AID 2599, 2010; Sentrin-specific protease 6 (Homo sapiens), Q9GZR1; 330,000 compounds, 1.8% hits; inhibition, % at 10 µM;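 active = inhibition above about 50% at the single tested dose, limit read from the data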;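 also: plate controls were DMSO wells with enzyme for no effect and DMSO wells lacking enzyme for full effect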
SENP8 block-1 – SENP8 protease inhibitors, primary screen, biochemical, luminescence; Sentrin-specific protease 8 (Homo sapiens), Q96LD8; purified SENP8, Z-RLRGG-aminoluciferin cleavage; inhibition, % at 10 µM; 330,000 compounds, 1.2% hits; in the data active = inhibition above about 50%
Target sequence (Q96LD8 whole entry, looked up): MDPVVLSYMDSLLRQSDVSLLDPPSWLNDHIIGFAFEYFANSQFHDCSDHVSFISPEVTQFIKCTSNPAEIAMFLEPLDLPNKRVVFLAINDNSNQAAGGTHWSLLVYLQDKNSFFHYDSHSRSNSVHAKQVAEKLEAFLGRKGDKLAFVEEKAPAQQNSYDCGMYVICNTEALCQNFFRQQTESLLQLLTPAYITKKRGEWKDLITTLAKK
UCH37 DUB inh – inhibitors of human UCH37 deubiquitinase, primary screen, biochemical, Ub-AMC cleavage, fluorescence; Ubiquitin carboxyl-terminal hydrolase isozyme L5 (Homo sapiens), Q9Y5K5; purified proteasome/UCH37; inhibition, % (no concentration beside the values); 330,000 compounds, 0.33% hits; AID 588478, 2011;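 active = mean inhibition over replicate wells above about 20%, limit read from the data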;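 also: 0% = compound-free wells with enzyme and 100% = wells lacking proteasome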
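Material: Human UCH37 enzyme supplied as purified proteasome complex | Schedule: 30 min preincubation with enzyme, 25 min cleavage at room temperature | Detection: AMC fluorescence 355/460 nm | Measure: % inhibition of Ub-AMC cleavage fluorescence | Controls: Wells without proteasome as full block, compound-free enzyme plus substrate as uninhibited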
SENP7 block – SENP7 protease inhibitors, primary screen, biochemical, luminescence, uHTS; recombinant SENP7, Z-RLRGG-aminoluciferin luminescence, 40 min; inhibition, % at 5 µM; 330,000 compounds, 1.5% hits; AID 434973, 2010;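 active = inhibition above about 50% at the single test dose, limit read from the data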;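 also: plate controls were DMSO with enzyme for no effect and no enzyme buffer wells for full effect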
SENP1 FRET inh – human SENP1 catalytic domain inhibitors, primary screen, biochemical, FRET, uHTS; Sentrin-specific protease 1 (Homo sapiens), Q9P0U3; recombinant SENP1 catalytic domain, CyPet-SUMO1-YPet FRET cleavage; inhibition, % at 10 µM; 360,000 compounds, 0.21% hits; AID 624204, 2012;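 active = inhibition at least 30% at 10 µM, raw YFP signal under a set limit, fluorescence ratio 0.5 to 1.5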;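 also: 0% = enzyme with DMSO and 100% = no enzyme wells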
Target sequence (Q9P0U3 419-644 limits assumed): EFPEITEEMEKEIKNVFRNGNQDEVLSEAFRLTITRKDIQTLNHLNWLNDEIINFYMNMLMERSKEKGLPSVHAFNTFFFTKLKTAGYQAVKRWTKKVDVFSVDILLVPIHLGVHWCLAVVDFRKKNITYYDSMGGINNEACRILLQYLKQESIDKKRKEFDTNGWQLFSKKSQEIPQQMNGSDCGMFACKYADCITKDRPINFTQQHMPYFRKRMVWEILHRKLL
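Assay system – human recombinant His6-tagged SENP1 catalytic domain enzyme · Input – SENP1 enzyme, 20 pM final · Buffer or medium – Tris pH 8 buffer plus EDTA, NaCl, BME, BSA, NP40, catalase · Schedule – 50 min reaction at room temperature · Technique – FRET read of cyan and yellow fluorescence · Control set – no-enzyme wells low, DMSO-plus-enzyme wells high control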
SENP8 block-2 – human SENP8 protease inhibitors, primary screen, biochemical, fluorescence, Nedd8 protein substrate, uHTS; recombinant SENP8; inhibition, % at 20 µM; 360,000 compounds, 0.64% hits; AID 602440, 2012; in the data active = inhibition mostly above about 40%, no sharp cut-off; inactive = mostly below about 27%
SENP8 conf – human SENP8 protease inhibitors, confirmation, biochemical, Nedd8 protein substrate, single concentration; purified SENP8, Nedd8-AMC/pro-Nedd8 cleavage fluorescence, 30 min; inhibition, % at 25 µM; AID 624319, 2012; shares compounds with SENP8 block-2; 1,400 compounds, 15% hits; in the data active = inhibition mostly above about 39%, no sharp cut-off; inactive = mostly below about 34%
* marks the source's active call; other numbers are inactive results; i = inactive; / = no result shown.

SMILES | SENP6 block | SENP8 block-1 | UCH37 DUB inh | SENP7 block | SENP1 FRET inh | SENP8 block-2 | SENP8 conf
N#CC(C(=O)c1ccccc1)=C1SCCS1 | 7 | -2 | 8 | 3 | 3 | 42* | 9
COc1ccc2oc(=O)cc(C)c2c1 | -3 | 3 | -69 | 7 | -7 | -372 | /
CC1CCCN(c2cc(N(C)CCO)c([N+](=O)[O-])c3nonc23)C1 (stereo not drawn) | -6 | 1 | 22* | 1 | 8 | 49* | 1
COc1cc(C2(c3ccc(O)c(OC)c3)C(=O)Nc3c(C)cc(Br)cc32)ccc1O | -10 | -8 | 3 | 10 | -16 | 40* | 15
C=CCC1CCCCC12NC(=O)N(c1ccccc1)N2 (stereo not drawn) | 2 | 1 | 10 | 1 | -2 | 18 | /
COc1cc(-c2oc3cc(O)cc(O)c3c(=O)c2O[C@@H]2O[C@H](COC3O[C@@H](C)[C@H](O)[C@@H](O)[C@H]3O)[C@@H](O)[C@H](O)[C@H]2O)ccc1O (stereo partly drawn) | -17 | -10 | 4 | -17 | 8 | 11 | /
CN(Cc1ccccc1)C(=O)c1cccc(NC(=O)Cc2cccc([N+](=O)[O-])c2)c1 | -5 | 1 | 3 | -10 | 3 | 11 | /
COC(=O)CCCC1=CC2=CC(=O)C(C)(OC(=O)c3cccs3)C(=O)C2=CN1CCc1ccccn1 (stereo not drawn) | 8 | -5 | 8 | -8 | -29 | 40* | 60*
COc1ccc(NC(=O)CN(C)C(=O)CSCC(=O)Nc2ccc(C)cc2)cc1 | -8 | -14 | / | -19 | -1 | 53* | 8
Cc1c(C(=S)Nc2ccccc2)cnn1-c1ccc([N+](=O)[O-])cc1 | -30 | -7 | 5 | -5 | 2 | 40* | 0
O=C1N(O)C2(C=CCCC2)C(=NO)C12CCCCC2 (stereo not drawn) | / | / | -1 | / | / | / | /
Cc1cc(C)nc(N2N=C(C(C)(C)C)CC2=O)n1 | 8 | 0 | 6 | -3 | 1 | 63* | 76*
CC(=NNC(=O)c1ccncc1)c1ccc(N(C)C)cc1 | / | / | 17 | / | / | / | /
Cc1ccccc1C(=O)NN=Cc1ccc([N+](=O)[O-])s1 | / | / | 12 | / | / | / | /
C/C(=C\C(=O)c1ccc(Br)cc1)Nc1cccc(Cl)c1 | 5 | -13 | 1 | -2 | 2 | 40* | -12
C=CCOc1ccc(CNc2ccc3[nH]c(=O)[nH]c3c2)cc1OC | / | / | 0 | / | -38 | -449 | /
O=C1OC(N2C(=O)CC[C@H]2C(=O)Nc2ccc(Br)cc2F)c2ccccc21 (stereo partly drawn) | -16 | -1 | 1 | -5 | 0 | 54* | 6
O=C(O)CCSc1nc2ccccc2s1 | -3 | -16 | 6 | -18 | 4 | 7 | /
O=C(NN=Cc1ccccc1O)C1CCCC1 | / | / | -40 | / | / | / | /
CC(OC(=O)CCN=C1NS(=O)(=O)c2ccccc21)C(=O)Nc1ccc(N(C)C)cc1 (stereo not drawn) | -18 | -14 | / | 8 | 3 | 45* | 18
COc1ccc(C=NNc2nc(Nc3ccccc3)nc(N3CCCC3)n2)cc1 | / | / | 5 | / | / | / | /
COc1cc(NC(=O)Cc2ccccc2)nc(OC)n1 | -16 | -5 | 0 | 0 | 1 | 6 | /
O=C(COC(=O)c1cc(S(=O)(=O)N2CCOCC2)ccc1Cl)Nc1ccc2c(c1)OCO2 | -7 | -2 | -1 | 4 | -3 | 45* | 11
O=C(CCl)Nc1cccc(S(=O)(=O)NC2=NCCC2)c1 | -6 | -3 | 5 | -2 | 0 | 46* | 10
COc1ccc(Cc2nnc(SCC(=O)N3CCc4ccccc4C3)o2)cc1 | -12 | 0 | 13 | -10 | -2 | 39* | 76*
SMILES | SENP6 block | SENP8 block-1 | UCH37 DUB inh | SENP7 block | SENP1 FRET inh | SENP8 block-2 | SENP8 conf
CCCCCn1c(N)c(C#N)c2nc3ccccc3nc21 | 10 | 2 | -484 | 3 | -43 | -287 | /
Cc1ccsc1C=NN=Cc1sccc1C | / | / | 2 | / | / | / | /
COc1ccc(-c2cn3nc4c(nc3n2)CCCC4)cc1 | / | / | -13 | / | -14 | -50 | /
Cc1noc(C)c1S(=O)(=O)N1CCC(C(=O)NCCN2CCC(C)CC2)CC1 | -15 | -1 | 4 | -2 | 1 | 41* | 12
O=C(N/N=C/c1ccccn1)c1cccc(S(=O)(=O)N2CCCC2)c1 | 5 | 1 | / | -2 | -1 | 45* | 16
S=c1[nH]nc(C2CCCCC2)n1N=Cc1c(Cl)cccc1Cl | / | / | 3 | / | / | / | /
CCn1c(CSc2nc3ccccc3n2C)nc2ccccc21 | -32 | -4 | -1 | 9 | 1 | -7 | /
O=c1[nH]c(CN2CCN(c3ccccn3)CC2)nc2c(Br)cc(Br)cc12 | -20 | -11 | 2 | -9 | -3 | 44* | 5
CCCCOc1ccc(/C=N/NC(=S)Nc2cccc(C)c2C)cc1 | 3 | 1 | / | 12 | -1 | 40* | 5
CCNc1ccc(C(=O)OCC(=O)NC(C)c2ccccc2)cc1[N+](=O)[O-] (stereo not drawn) | -6 | -7 | 1 | -2 | 12 | 40* | 4
Cc1ccc(NCC(=O)NN=Cc2c[nH]c3ccccc23)cc1 | / | / | 5 | / | / | / | /
COc1ccc(C(=O)NNC(=O)C(=O)Nc2ccc(C)cc2)cc1 | -20 | -10 | 0 | -8 | 1 | 16 | /
CCOCCSc1nc2c(c(=O)[nH]c(=O)n2C)n1CCCc1ccccc1 | -2 | 1 | 2 | 12 | 3 | 44* | 34
COc1ccc(-c2cc(C(F)(F)F)c3c(=O)n(-c4ccccc4)[nH]c3n2)cc1 | 46 | 23 | 9 | 4 | 3 | 41* | 32
O=C(N/N=C/c1ccc([N+](=O)[O-])o1)c1ccncc1 | 11 | -2 | / | -9 | 0 | 54* | 28
COc1ccc(/C=N/Nc2ccc(C(=O)O)cc2)c(OC)c1OC | -7 | 7 | / | 21 | 2 | -197 | /
CC1=CC(=NOC(=O)/C=C/c2ccccc2)C(C)=CC1=O | / | / | 3 | / | / | / | /
CCN(CC)c1cnn(CC(=NOC)c2ccc(Cl)cc2)c(=O)c1Br | / | / | 1 | / | / | / | /
O=[N+]([O-])c1cc([N+](=O)[O-])c(Oc2cc(F)ccc2F)cc1NN1CCCCC1 | 0 | -5 | 4 | -3 | 4 | 55* | 22
CNc1nc(Oc2ccc(=O)n(C)n2)nc(N2CCOCC2)n1 | 11 | 1 | 1 | 5 | 2 | 44* | 1
O=C(NN=Cc1ccc(OC(=O)c2ccco2)cc1)c1ccc[n+]([O-])c1 | / | / | 8 | / | / | / | /
O=c1c(=Cc2ccc(O)c([N+](=O)[O-])c2)sc2nc3ccccc3n12 | / | / | 15 | / | / | / | /
Cc1ccc(SCc2nnc(NC(=O)c3ccccc3)s2)cc1 | 3 | 2 | 4 | 9 | 3 | 40* | 12
Cc1cc(C(F)(F)F)n2[nH]c(=O)c(N=Nc3ccccc3)c2n1 | 2 | -6 | 18 | -17 | -1 | 29 | /
O=[N+]([O-])c1nn(-c2ccc(Cl)cc2)n(O)c1=NCc1ccncc1 | -20 | -4 | 5 | 8 | -2 | 47* | 32
